Experimental data published in ChEMBL document CHEMBL1152160, “Synthesis and bioevaluation of hybrid 4-aminoquinoline triazines as a new class of antimalarial agents” (Bioorg Med Chem Lett, 2008).
Converted amounts (≈) assume the structure as drawn.

Assays:
[1] = test system: Plasmodium falciparum; assay: Antimalarial activity after 72hrs against chloroquine-sensitive Plasmodium falciparum 3D7 infected erythrocytes; type: functional, organism-based; conditions: 3D7, 72 h
Procedure, shortened: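 Serial dilutions in screening medium, seven concentrations (top 500 ng/mL, or 100 ng/mL for some compounds), duplicate wells. Added 2.5% haematocrit erythrocytes at 0.5% parasitaemia. Uninfected erythrocytes without drug as negative control, CQ as positive control. After 72 h, SYBR Green I in lysis buffer (20 mM tris pH 7.5, 5 mM EDTA, saponin, Triton X-100), 1 h room temperature, fluorescence read.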

[2] = Selectivity index, ratio of IC50 for african green monkey (Cercopithecus aethiops) Vero cells to IC50 for chloroquine-sensitive Plasmodium falciparum 3D7; type: toxicity, cell-based; conditions: read-out: Ratio IC50
Procedure, shortened: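 Vero cells at 1 × 10⁴ cells/well were exposed to varying compound concentrations, highest 100 µg/mL, for 72 h. Viability was measured by MTT. Cytotoxic IC50 was taken from non-linear regression of dose–response curves and divided by the 3D7 IC50 to give the index.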

[3] = test system: Plasmodium yoelii; assay: Antimalarial activity as reduced parasitaemia after 6 days against Plasmodium yoelii N67 infected Swiss mice (Mus musculus) at 50 mg/kg/day intraperitoneal dose; type: functional, N-67; set-up: scale not given: the % may be the effect or the level left
Procedure, shortened: (§1)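 Swiss mice (22 ± 2 g), groups of five, inoculated day 0 with P. yoelii N-67-parasitized RBC. Dosed 50 mg/kg/day i.p. once daily, days 0–3, as aqueous suspension with a few drops of Tween 80 in 0.2 mL. Parasitaemia read from thin blood smears on days 4–6. Group mean gave % suppression versus untreated controls. CQ-treated mice as reference.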

[4] = test system: Plasmodium yoelii; assay: Antimalarial activity as reduced parasitaemia after 4 days against Plasmodium yoelii N67 infected Swiss mice (Mus musculus) at 50 mg/kg/day intraperitoneal dose; type: functional, N-67; set-up: scale not given: the % may be the effect or the level left; procedure, shortened: as §1
[5] = test system: Mus musculus; assay: Toxicity to Plasmodium yoelii N-67 infected Swiss mice (Mus musculus) assessed as survival at 50 mg/kg/day, intraperitoneally after 28 days; type: organism-based; set-up: route intraperitoneal; conditions: in vivo, ip, 672 h
Procedure, shortened: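 Swiss mice were infected on day 0 with parasitized RBC of CQ-resistant P. yoelii N-67. Groups of five were dosed intraperitoneally at 50 mg/kg/day, once daily on days 0–3. Compounds were given as aqueous suspensions with a few drops of Tween 80. Survival was followed for 28 days. CQ-treated mice served as reference controls.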

| Compound | IC50 [1] | selectivity ratio [2] | Activity [3] | Activity [4] | Activity [5] |
| --- | --- | --- | --- | --- | --- |
| Cc1ccccc1Nc1nc(NC2CCCCC2)nc(N2CCN(CCNc3ccnc4cc(Cl)ccc34)CC2)n1 | 0.194 mg/L (≈ 0.34 µM) | 29 |  |  |  |
| Fc1ccc(Nc2nc(NC3CCCCC3)nc(N3CCN(CCNc4ccnc5cc(Cl)ccc45)CC3)n2)cc1 | 0.00783 mg/L (≈ 0.0136 µM) | 262 | 71.75% | 74.81% |  |
| Fc1ccccc1Nc1nc(N2CCCCC2)nc(N2CCN(CCNc3ccnc4cc(Cl)ccc34)CC2)n1 | 0.159 mg/L (≈ 0.283 µM) | 14.9 |  |  |  |
| Clc1ccc2c(NCCN3CCN(c4nc(Nc5ccccc5)nc(N5CCCCC5)n4)CC3)ccnc2c1 | 0.0178 mg/L (≈ 0.0328 µM) | 117 | 55.36% | 66.67% |  |
| Cc1ccc(Nc2nc(NC3CCCCC3)nc(N3CCN(CCNc4ccnc5cc(Cl)ccc45)CC3)n2)cc1 | 0.256 mg/L (≈ 0.447 µM) | 115 |  |  |  |
| Clc1ccc2c(NCCN3CCN(c4nc(Nc5ccccc5)nc(NC5CCCCC5)n4)CC3)ccnc2c1 | 0.0162 mg/L (≈ 0.0291 µM) | 154 | 78.73% | 86.43% |  |
| Clc1ccc2c(NCCN3CCN(c4nc(NC5CCCCC5)nc(N5CCCCC5)n4)CC3)ccnc2c1 | 0.00443 mg/L (≈ 0.00805 µM) | 481 | 99.11% | 99.9% | Toxic |
| Cc1ccc(Nc2nc(Nc3ccc(C)cc3)nc(N3CCN(CCNc4ccnc5cc(Cl)ccc45)CC3)n2)cc1 | 0.0383 mg/L (≈ 0.0659 µM) | 155 |  |  |  |
| Clc1ccc2c(NCCN3CCN(c4nc(Nc5ccccc5)nc(N5CCOCC5)n4)CC3)ccnc2c1 | 0.0213 mg/L (≈ 0.039 µM) | 470 |  |  |  |
| Cc1ccc(Nc2nc(N3CCN(CCNc4ccnc5cc(Cl)ccc45)CC3)nc(N3CCN(c4ccccc4)CC3)n2)cc1 | 0.0646 mg/L (≈ 0.102 µM) | 52.2 |  |  |  |
| Cc1ccccc1Nc1nc(N2CCOCC2)nc(N2CCN(CCNc3ccnc4cc(Cl)ccc34)CC2)n1 | 0.0192 mg/L (≈ 0.0342 µM) | 377 |  |  |  |
| Cc1ccc(Nc2nc(N3CCOCC3)nc(N3CCN(CCNc4ccnc5cc(Cl)ccc45)CC3)n2)cc1 | 0.0435 mg/L (≈ 0.0776 µM) | 512 |  |  |  |
| Fc1ccc(Nc2nc(N3CCCCC3)nc(N3CCN(CCNc4ccnc5cc(Cl)ccc45)CC3)n2)cc1 | 0.00715 mg/L (≈ 0.0127 µM) | 329 | 96.51% | 99.9% |  |
| Cc1ccccc1Nc1nc(Nc2ccccc2C)nc(N2CCN(CCNc3ccnc4cc(Cl)ccc34)CC2)n1 | 0.186 mg/L (≈ 0.32 µM) | 75.3 |  |  |  |
| CCN1CCN(c2nc(Nc3ccccc3)nc(N3CCN(CCNc4ccnc5cc(Cl)ccc45)CC3)n2)CC1 | 0.038 mg/L (≈ 0.0663 µM) | 41.8 |  |  |  |
| CCN1CCN(c2nc(Nc3ccc(C)cc3)nc(N3CCN(CCNc4ccnc5cc(Cl)ccc45)CC3)n2)CC1 | 0.019 mg/L (≈ 0.0324 µM) | 41 |  |  |  |
| Clc1ccc2c(NCCN3CCN(c4nc(Nc5ccccc5)nc(Nc5ccccc5)n4)CC3)ccnc2c1 | 0.0756 mg/L (≈ 0.137 µM) | 27.8 |  |  |  |
| Clc1ccc2c(NCCN3CCN(c4nc(N5CCCCC5)nc(N5CCCCC5)n4)CC3)ccnc2c1 | 0.0444 mg/L (≈ 0.0828 µM) | 53.2 |  |  |  |
| O=CN1CCN(c2nc(N3CCOCC3)nc(N3CCN(CCNc4ccnc5cc(Cl)ccc45)CC3)n2)CC1 | 0.0105 mg/L (≈ 0.0185 µM) | 4110 |  |  |  |
| CCN(CC)CCCC(C)Nc1ccnc2cc(Cl)ccc12 (stereo unspecified) [CHLOROQUINE] |  |  | 94.26% | 99.9% |  |
